Experimental data of several laboratories.
Compare with care: the assays were run in different laboratories.
CASP1: Caspase-1 (CASP1, Homo sapiens, UniProt P29466)
ADRA1B: Alpha-1B adrenergic receptor (ADRA1B, Homo sapiens, UniProt P35368)
PPARA: Peroxisome proliferator-activated receptor alpha (PPARA, Homo sapiens, UniProt Q07869)

CC(=O)N[C@@H](CCCNC(=N)N)C(=O)NCCOCCOCC(=O)N[C@H](CC(=O)O)C(=O)N1CCC[C@H]1B(O)O  Ki (Prolyl endopeptidase (PREP, Homo sapiens, UniProt P48147); enzyme activity, inhibitor, fluorescence): 0.0239 µM
CS(=O)(=O)Nc1ccc[nH]c1=S  Ki (Insulin-degrading enzyme (IDE, Homo sapiens, UniProt P14735); cell-free assay, inhibitor): > 200 µM
CC(=O)N[C@@H](CC(C)C)C(=O)N[C@@H](CC(C)C)C(=O)N[C@@H](CCCN=C(N)N)C(=O)N[C@H](C(=O)N[C@@H](CCCCN)C(=O)N[C@@H](CCCN=C(N)N)C(N)=O)C(C)C  Ki (Proprotein convertase subtilisin/kexin type 7 (Homo sapiens, UniProt Q16549); enzyme activity, inhibitor): 2.7 µM
O=c1c(O)c(-c2cc(O)c(O)c(O)c2)oc2cc(O)cc(O)c12  Ki (CASP1; enzyme activity, inhibitor, fluorescence): 14.3 µM
CSC[C@H]1CN(Cc2c[nH]c3c(N)ncnc23)C[C@@H]1O  Ki (5'-methylthioadenosine/S-adenosylhomocysteine nucleosidase (Staphylococcus aureus, UniProt Q5HFG2); enzyme activity, inhibitor): 0.0078 µM
COc1ccccc1N1CCN(CCCCN2CCc3ccccc3C2=O)CC1  Ki (ADRA1B; ligand displacement, radioligand): 0.0766 µM
CC1(COc2ccc(CC3SC(=O)NC3=O)cc2)CCCCC1 (stereo not shown)  Ki (PPARA; ligand displacement, TR-FRET): 141 µM
Cc1cccc(C(=O)NCN2CCN(c3ccccc3C#N)CC2)c1  Ki (D(2) dopamine receptor (Drd2, Rattus norvegicus, UniProt P61169); ligand displacement, radioligand; cell membranes): 1.38 µM
COc1ccc2c(c1)C(=O)N(CCN1CCN(c3ccccc3OC)CC1)C2  Ki (ADRA1B; ligand displacement, radioligand): 0.0387 µM
CCCC[C@H](NC(=O)[C@H](C)c1c(C)[nH]c2ccc(O)cc12)c1ncc(-c2cc3ccccc3nc2OC)[nH]1  Ki (Histone deacetylase 3 (HDAC3, Homo sapiens, UniProt O15379); enzyme activity, inhibitor): 0.06 µM
O=C1c2ccccc2CCN1CCCCN1CCN(c2ccccn2)CC1  Ki (ADRA1B; ligand displacement, radioligand): 1.38 µM
O=c1c(O)c(-c2ccc(O)c(O)c2)oc2cc(O)cc(O)c12  Ki (CASP1; enzyme activity, inhibitor, fluorescence): > 300 µM
O=C(O)c1c(Sc2ccccc2)c2cc(Cl)ccc2n1Cc1ccc(Cl)cc1  Ki (PPARA; ligand displacement, TR-FRET): 19.7 µM
